Source: PubChem
Shown are actives, neighbours in structure and some others; about 4.1% of the full set was active somewhere.
DNA FID counter = compounds displacing fluorescent DNA intercalator, primary screen, artefact control for HCV NS3 helicase inhibitor project, biochemical, FID fluorescence | AID 1845, 2009 | DNA fluorescent intercalator displacement | hit rate 0.17% among 290,000 | inhibition, % at 7.9 µM; in the data active = inhibition above about 37%;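 note: 0% = vehicle and 100% = reference compound; higher means more ethidium bromide displaced from hairpin DNA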
MEKK3 PB1 HTS = modulators of MEKK3-MEK5 PB1 binding, primary screen, biochemical, wildtype MEKK3, multiplex bead flow cytometry, Alexa488-MEK5. bead-based flow cytometry, Alexa488-MEK5 binding to MEKK3; actives lie on both sides; 0 = blocked by unlabeled MEK5, 100 = vehicle. hit rate 1.4% among 290,000. Mitogen-activated protein kinase kinase kinase 3 (Homo sapiens), Q99759. binding response (% of control), % at 10 µM;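 active = binding response more than 3 SD above or below the average of its plate-row segment, actives on both sides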;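 note: Alexa488 bead fluorescence after subtracting the streptavidin-only scavenger bead signal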
Target sequence (Q99759 whole entry, looked up): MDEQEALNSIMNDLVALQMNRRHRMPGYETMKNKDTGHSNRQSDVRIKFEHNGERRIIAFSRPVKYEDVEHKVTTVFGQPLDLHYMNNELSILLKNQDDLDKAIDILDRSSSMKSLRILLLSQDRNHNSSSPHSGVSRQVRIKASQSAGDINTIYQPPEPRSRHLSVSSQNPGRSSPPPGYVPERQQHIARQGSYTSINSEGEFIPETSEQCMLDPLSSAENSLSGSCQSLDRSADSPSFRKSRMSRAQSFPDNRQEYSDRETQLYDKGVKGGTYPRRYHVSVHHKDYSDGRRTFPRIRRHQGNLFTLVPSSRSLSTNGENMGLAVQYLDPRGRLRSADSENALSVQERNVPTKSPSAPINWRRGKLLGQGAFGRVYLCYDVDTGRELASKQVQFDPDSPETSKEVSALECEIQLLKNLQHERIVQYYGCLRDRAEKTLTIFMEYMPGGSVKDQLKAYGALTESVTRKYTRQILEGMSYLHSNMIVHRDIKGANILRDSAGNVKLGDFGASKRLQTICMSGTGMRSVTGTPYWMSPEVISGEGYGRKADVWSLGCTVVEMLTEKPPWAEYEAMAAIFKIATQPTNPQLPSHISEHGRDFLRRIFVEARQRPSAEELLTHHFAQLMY
MEKK2wt PB1 HTS = modulators of MEK5 binding to wildtype MEKK2, primary screen, biochemical, multiplex bead flow cytometry, Alexa488-MEK5; AID 1531, 2009; Mitogen-activated protein kinase kinase kinase 2 (Homo sapiens), Q9Y2U5; binding response (% of control), % at 10 µM; Alexa488-MEK5 binding to MEKK2 WT; actives lie on both sides; hit rate 1.1% among 290,000; in the data active = binding response below about 67% or above about 130%
T cruzi inh = inhibitors of intracellular T. cruzi growth, primary screen, luminescence, NIH3T3 host cells; T. cruzi beta-gal in NIH3T3, 90 h; inhibition, % (test concentration not listed); hit rate 1.4% among 300,000; AID 1885, 2009;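 active = mean inhibition across valid replicates above about 55%, limit read from the data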;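 note: signal also drops with host cell toxicity which is not excluded here; 0% = plate median of DMSO wells and 100% = zero luminescence signal; higher percent means less beta-gal luminescence so fewer parasites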
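compound dosing = single 50 nL compound addition per well in DMSO | material = NIH/3T3 host cells with β-galactosidase reporter T. cruzi | input = 5,000 host fibroblasts per well | timing = ≥90 h infection period, 3 h prior cell attachment | read-out basis = percent inhibition of parasite-derived β-gal signal | detection = GalScreen β-gal luminescence, detergent lysis, 60 min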
MEKK2 mut-MEK5 = MEK5 binding signal on mutant MEKK2 PB1, primary screen, biochemical, multiplex bead flow cytometry, Alexa488-MEK5 | percent response, % at 10 µM | Alexa488-MEK5 binding to MEKK2 mutant | hit rate 0.35% among 290,000; in the data active = percent response above about 24%, passing the limit was not always enough
NS3 helicase inh = inhibitors of HCV NS3 helicase, primary screen, biochemical, Cy5 molecular beacon fluorescence; NS3 helicase DNA unwinding; inhibition, % at 10.9 µM; hit rate 0.56% among 290,000; Hepatitis C virus NS3 helicase;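 active = inhibition above the mean of all tested compounds plus 3 SD, set per campaign, cut at about 35% in these data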;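 note: 0% = DMSO wells and 100% = thioflavine S control wells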
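Assay system: hepatitis C virus NS3 helicase domain fragment enzyme. Also added: annealed dual-labelled DNA beacon duplex, ATP-started. Timing: 1 h reaction at 25 °C, ATP-initiated. Technique: Cy5 fluorescence at 0 and 60 min, beacon hairpin quenching. Evaluation: % inhibition of unwinding. Replication: one well per compound.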
MEKK2wt confirm = modulators of MEK5 binding to wildtype MEKK2, confirmation, biochemical, single concentration, multiplex bead flow cytometry; binding response (% of control), % at 10 µM; hit rate 2.4% among 5,900; AID 1892, 2009; shares compounds with MEKK3 PB1 HTS; Alexa488-MEK5 binding to MEKK2 WT; actives lie on both sides; in the data active = binding response below about 16% or above about 210%; inactive = in between
MEKK2mut-MEK5 = mutant MEKK2 PB1-MEK5 binding signal retest – biochemical, single concentration, multiplex bead flow cytometry, confirmation | percent response, % at 10 µM | Alexa488-MEK5 binding to MEKK2 mutant | hit rate 2% among 5,900 | shares compounds with MEKK3 PB1 HTS; in the data active = percent response mostly above about 71%, no sharp cut-off; inactive = mostly below about 38%;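 note: higher means compound restores mutant binding toward wildtype level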
MEKK3-MEK5 inh = MEKK3 wild-type PB1 binding to MEK5, inhibitors, confirmation, biochemical, bead multiplex flow cytometry, single concentration, wildtype. hit rate 1.8% among 5,900. shares compounds with MEKK3 PB1 HTS. binding response (% of control), % at 10 µM. AID 1894, 2009. Alexa488-MEK5 binding to MEKK3; hits give low values;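 active = binding response below 72% of control, or above a set upper limit, though filed actives all read lower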;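 note: 100% = DMSO only wells and 0% = binding blocked by excess unlabeled MEK5; lower values mean stronger disruption of MEK5 binding to MEKK3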
An asterisk follows results filed as active; [ ] = dose if it differs, or a comment.

For CCOC(=O)C1CCN(C(=O)COC(=O)COc2ccc(Cl)cc2)CC1 the results were DNA FID counter -9.5, MEKK3 PB1 HTS 37.0*[inhibitor], MEKK2wt PB1 HTS 53.0, T cruzi inh -18.9, MEKK2 mut-MEK5 -17.0, NS3 helicase inh 13.9, MEKK2wt confirm 100.0, MEKK2mut-MEK5 -6.0 and MEKK3-MEK5 inh 101.0.
COc1ccc(N/C=C(\C#N)S(=O)(=O)c2ccc(Cl)cc2)c(OC)c1 was read as DNA FID counter -29.2, MEKK3 PB1 HTS 103.0, MEKK2wt PB1 HTS 97.0, T cruzi inh 13.3, MEKK2 mut-MEK5 3.0 and NS3 helicase inh -11.7.
Cc1cc(OC(=O)c2c(F)cc(F)cc2F)nc(C)n1 was read as DNA FID counter 2.6, MEKK3 PB1 HTS 149.0*, MEKK2wt PB1 HTS 123.0, T cruzi inh -9.2, MEKK2 mut-MEK5 5.0, NS3 helicase inh 17.6, MEKK2wt confirm 93.0, MEKK2mut-MEK5 -3.0 and MEKK3-MEK5 inh 93.0.
For Cc1ccc(NC(=O)CN2C(=O)c3ccccc3S2(=O)=O)c(C)c1 the results were DNA FID counter -1.1, MEKK3 PB1 HTS 103.0, MEKK2wt PB1 HTS 106.0, T cruzi inh -22.7, MEKK2 mut-MEK5 2.0 and NS3 helicase inh -5.8.
For Cc1nnc(SCC(=O)NNC(=O)c2ccc(Br)cc2)n1C the results were DNA FID counter -5.7, MEKK3 PB1 HTS 123.0, MEKK2wt PB1 HTS 717.0*, T cruzi inh -22.5, MEKK2 mut-MEK5 557.0*, NS3 helicase inh -0.6, MEKK2wt confirm 103.0, MEKK2mut-MEK5 0.0 and MEKK3-MEK5 inh 100.0.
For CNC(=O)CSc1nnc(-c2ccco2)n1-c1cc(C)ccc1C the results were DNA FID counter -11.7, MEKK3 PB1 HTS 103.0, MEKK2wt PB1 HTS 106.0, T cruzi inh -2.2, MEKK2 mut-MEK5 32.0*, NS3 helicase inh 7.4, MEKK2wt confirm 110.0, MEKK2mut-MEK5 0.0 and MEKK3-MEK5 inh 106.0.
O=C(Nc1nncs1)c1ccc(S(=O)(=O)c2ccccc2)cc1 was read as DNA FID counter -4.5, MEKK3 PB1 HTS 123.0*, MEKK2wt PB1 HTS 119.0, T cruzi inh 16.4, MEKK2 mut-MEK5 6.0, NS3 helicase inh 4.0, MEKK2wt confirm 105.0, MEKK2mut-MEK5 0.0 and MEKK3-MEK5 inh 107.0.
For CC(=O)Nc1ccc(NC(=O)CSc2ccc([N+](=O)[O-])cn2)cc1 the results were DNA FID counter -0.5, MEKK3 PB1 HTS 101.0, MEKK2wt PB1 HTS 104.0, T cruzi inh -0.3, MEKK2 mut-MEK5 2.0 and NS3 helicase inh 7.0.
For FC(F)(F)c1cc(CCN2CCNC[C@@H]2Cc2ccccc2)cc(C(F)(F)F)c1 the results were MEKK3 PB1 HTS 113.0, MEKK2wt PB1 HTS 146.0*, T cruzi inh 38.1, MEKK2 mut-MEK5 15.0, MEKK2wt confirm 136.0, MEKK2mut-MEK5 39.0 and MEKK3-MEK5 inh 111.0.
Screening O=C(Nc1ccccc1OC(F)F)c1ccc(-n2cncn2)c([N+](=O)[O-])c1 returned T cruzi inh -9.6.
`Cc1cc2cc(CNC(=O)NC3CCCCC3)ccc2[nH]1` gave DNA FID counter -4.1, MEKK3 PB1 HTS 62.0*[inhibitor], T cruzi inh 3.6, MEKK2 mut-MEK5 51.0*, NS3 helicase inh -0.3, MEKK2wt confirm 70.0, MEKK2mut-MEK5 3.0 and MEKK3-MEK5 inh 65.0*.
Screening COC(=O)c1ccc2[nH]c(CO)c(-c3ccccc3)c2c1 returned DNA FID counter -5.7, MEKK3 PB1 HTS 102.0, MEKK2wt PB1 HTS 98.0, T cruzi inh -8.1, MEKK2 mut-MEK5 0.0 and NS3 helicase inh -18.1.
`COc1cc(OC)c2c(-c3ccccc3)cc(=O)oc2c1C(CCN1CCCCC1)c1ccc(N(C)C)cc1` (stereo unspecified) gave MEKK3 PB1 HTS 127.0, MEKK2wt PB1 HTS 183.0*, T cruzi inh 41.0, MEKK2 mut-MEK5 20.0, MEKK2wt confirm 154.0, MEKK2mut-MEK5 34.0 and MEKK3-MEK5 inh 104.0.
For Nc1nc(SCc2ccc(F)cc2)ns1 the results were DNA FID counter -1.4, MEKK3 PB1 HTS 98.0, MEKK2wt PB1 HTS 96.0, T cruzi inh -19.7, MEKK2 mut-MEK5 -5.0 and NS3 helicase inh -5.2.
For O=C(C[n+]1cc(-c2ccccc2)n2c1CCC2)OCc1ccccc1 the results were DNA FID counter 0.1, MEKK3 PB1 HTS 100.0, MEKK2wt PB1 HTS 104.0, T cruzi inh -7.8, MEKK2 mut-MEK5 0.0 and NS3 helicase inh 2.7.
Screening N#CCCSCc1ccc2oc(C(=O)O)cc2c1 returned DNA FID counter 1.4, MEKK3 PB1 HTS 2.0*[inhibitor], MEKK2wt PB1 HTS 0.0*[inhibitor], T cruzi inh -10.4, MEKK2 mut-MEK5 -45.0, NS3 helicase inh -2.5, MEKK2wt confirm 109.0, MEKK2mut-MEK5 9.0 and MEKK3-MEK5 inh 109.0.
Cc1ccc(-n2nc3c(c2NC(=O)c2cccs2)CS(=O)(=O)C3)cc1C was read as DNA FID counter -24.6, MEKK3 PB1 HTS 103.0, MEKK2wt PB1 HTS 100.0, T cruzi inh -12.0, MEKK2 mut-MEK5 6.0 and NS3 helicase inh 12.4.
Screening Cc1nnc(Nc2ccccc2)n(N)c1=O returned DNA FID counter -3.0, MEKK3 PB1 HTS 0.0*[inhibitor], MEKK2wt PB1 HTS -1.0*[inhibitor], T cruzi inh -17.2, MEKK2 mut-MEK5 -21.0, NS3 helicase inh 0.2, MEKK2wt confirm 104.0, MEKK2mut-MEK5 7.0 and MEKK3-MEK5 inh 104.0.
`CC(C)(C)OC(=O)N[C@@H](Cc1ccccc1)C(=O)N1CCC(C(=O)N[C@@H](Cc2c[nH]c3ccccc23)C(=O)O)CC1` gave DNA FID counter -27.9, MEKK3 PB1 HTS 102.0, MEKK2wt PB1 HTS 104.0, T cruzi inh 1.6, MEKK2 mut-MEK5 -1.0 and NS3 helicase inh 23.4.
